Measured values reported in ChEMBL document CHEMBL1641412, “Synthesis and 11β hydroxysteroid dehydrogenase 1 inhibition of thiazolidine derivatives with an adamantyl group” (Bioorg Med Chem Lett, 2011).

Legend:
[1] = biological target: T1, 11-beta-hydroxysteroid dehydrogenase type 2 (Homo sapiens) (UniProt P80365); experiment: Inhibition of human 11beta-HSD2 expressed in HEK293 cells at 10 uM after 24 hrs by HTRF cortisol assay; format: cell-based
T1 sequence (whole entry): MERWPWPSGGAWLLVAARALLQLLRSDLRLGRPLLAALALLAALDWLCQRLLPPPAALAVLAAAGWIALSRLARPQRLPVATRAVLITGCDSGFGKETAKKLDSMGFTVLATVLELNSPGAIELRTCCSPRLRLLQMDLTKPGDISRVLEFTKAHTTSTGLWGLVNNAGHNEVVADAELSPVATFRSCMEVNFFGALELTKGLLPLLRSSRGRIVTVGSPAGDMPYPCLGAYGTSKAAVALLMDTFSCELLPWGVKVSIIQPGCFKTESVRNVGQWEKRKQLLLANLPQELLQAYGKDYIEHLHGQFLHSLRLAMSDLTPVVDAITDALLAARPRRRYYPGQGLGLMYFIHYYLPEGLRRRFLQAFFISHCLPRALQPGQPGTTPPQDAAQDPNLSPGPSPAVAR

[2] = Metabolic stability in human liver microsomes after 30 mins; format: ADME, Microsome; conditions: read-out: Stability
[3] = biological target: 11-beta-hydroxysteroid dehydrogenase 1 (Homo sapiens, UniProt P28845); experiment: Inhibition of human 11beta-HSD1 expressed in CHO cells after 3 hrs by HTRF cortisol assay; format: cell-based
[4] = biological target: 11-beta-hydroxysteroid dehydrogenase 1 (Mus musculus, UniProt P50172); experiment: Inhibition of mouse 11beta-HSD1 expressed in CHO cells after 3 hrs by HTRF cortisol assay; format: cell-based
CYP2C19 = CYP2C19 (Homo sapiens, UniProt P33261); experiment: Inhibition of CYP2C19 at 10 uM; format: ADME
CYP3A4 = CYP3A4 (Homo sapiens, UniProt P08684); experiment: Inhibition of CYP3A4 at 10 uM; format: ADME
CYP1A2 = biological target: T2, CYP1A2 (Homo sapiens, UniProt P05177); experiment: Inhibition of CYP1A2 at 10 uM; format: ADME
T2 sequence (P05177 whole entry): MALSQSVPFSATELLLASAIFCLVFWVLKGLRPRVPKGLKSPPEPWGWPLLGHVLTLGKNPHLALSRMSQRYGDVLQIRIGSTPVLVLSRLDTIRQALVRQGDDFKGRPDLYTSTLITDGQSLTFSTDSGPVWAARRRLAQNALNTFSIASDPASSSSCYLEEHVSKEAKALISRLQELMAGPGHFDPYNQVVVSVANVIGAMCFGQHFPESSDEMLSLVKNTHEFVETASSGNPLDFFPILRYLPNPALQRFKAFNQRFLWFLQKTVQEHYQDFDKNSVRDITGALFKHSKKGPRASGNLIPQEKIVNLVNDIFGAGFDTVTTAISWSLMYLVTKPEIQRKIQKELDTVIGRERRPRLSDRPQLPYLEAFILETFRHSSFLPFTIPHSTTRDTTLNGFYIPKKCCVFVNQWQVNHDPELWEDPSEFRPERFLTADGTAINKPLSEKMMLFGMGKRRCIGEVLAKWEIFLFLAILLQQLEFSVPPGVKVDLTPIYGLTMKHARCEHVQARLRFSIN

CYP2D6 = CYP2D6 (Homo sapiens, UniProt P10635); experiment: Inhibition of CYP2D6 at 10 uM; format: ADME
[5] = Oral bioavailability in po dosed rat; format: ADME, organism-based; conditions: in vivo
Mus musculus [6] = experiment: In vivo inhibition of 11beta-HSD1 in C57/BL6 mouse lnguinal fat pad assessed as cortisol product at 40 mg/kg, po after 2 hrs by ELISA; format: functional; conditions: C57Bl/6, Fat pad
[7] = Clearance in po dosed rat; format: ADME, organism-based; conditions: in vivo
Mus musculus [8] = experiment: In vivo inhibition of 11beta-HSD1 in C57Bl/6 mouse liver assessed as cortisol product at 40 mg/kg, po after 2 hrs by ELISA; format: functional; conditions: C57Bl/6, 2 h
[9] = Cmax in po dosed rat; format: ADME, organism-based; design: route oral; conditions: in vivo
Mus musculus [10] = experiment: Antidiabetic activity in KKAy mouse assessed as reduction of non-fasting plasma glucose level at 100 mg/kg, po qd for 18 days relative to control; format: functional; design: scale not given: the % may be the effect or the level left
Method in brief: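 KKAy mice dosed orally at 100 mg/kg for 18 days alongside vehicle-treated controls; non-fasting blood glucose measured after 18 days; n = 7 mice/group, means ± SEM.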

Cynomolgus monkey [11] = experiment: In vivo inhibition of 11beta-HSD1 in cynomolgus monkey lnguinal fat pad assessed as cortisol product at 20 mg/kg, po after 2 hrs by ELISA; format: functional; conditions: Macaca fascicularis
[12] = biological target: Voltage-gated inwardly rectifying potassium channel KCNH2 (Homo sapiens, UniProt Q12809); experiment: Binding affinity to human ERG
Cynomolgus monkey [13] = experiment: In vivo inhibition of 11beta-HSD1 in cynomolgus monkey liver assessed as cortisol product at 20 mg/kg, po after 2 hrs by ELISA; format: functional; conditions: Macaca fascicularis
Mus musculus [14] = experiment: Antidiabetic activity in KKAy mouse assessed as reduction of AUC of plasma glucose level at 100 mg/kg, po qd for 18 days by oral glucose tolerance test relative to control; format: functional; design: scale not given: the % may be the effect or the level left
[15] = AUC (0 to 8 hrs) in po dosed rat; format: ADME, organism-based; design: time < 8 hr, route oral; conditions: plasma
Method in brief: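 Rats dosed orally; plasma exposure expressed as AUC over 0–8 h.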

11-beta-hydroxysteroid dehydrogenase 1 (Homo sapiens, UniProt P28845), sequence (P28845 whole entry): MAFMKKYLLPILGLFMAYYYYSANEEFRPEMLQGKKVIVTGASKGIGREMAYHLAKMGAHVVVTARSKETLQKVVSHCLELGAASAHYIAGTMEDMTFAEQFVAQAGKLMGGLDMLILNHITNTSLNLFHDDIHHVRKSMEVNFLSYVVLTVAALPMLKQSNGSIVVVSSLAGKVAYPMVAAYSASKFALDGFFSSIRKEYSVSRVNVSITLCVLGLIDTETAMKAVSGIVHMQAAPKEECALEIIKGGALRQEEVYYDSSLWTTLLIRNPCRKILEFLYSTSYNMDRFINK
11-beta-hydroxysteroid dehydrogenase 1 (Mus musculus, UniProt P50172), sequence (P50172 whole entry): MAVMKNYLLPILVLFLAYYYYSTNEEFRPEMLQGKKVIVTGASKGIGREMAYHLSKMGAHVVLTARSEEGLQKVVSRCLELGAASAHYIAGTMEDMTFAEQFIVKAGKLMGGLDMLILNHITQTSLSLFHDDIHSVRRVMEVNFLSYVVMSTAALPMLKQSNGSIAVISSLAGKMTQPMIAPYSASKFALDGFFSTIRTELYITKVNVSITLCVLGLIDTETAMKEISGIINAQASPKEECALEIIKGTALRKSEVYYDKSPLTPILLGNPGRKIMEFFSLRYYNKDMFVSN
CYP3A4, sequence (P08684 whole entry): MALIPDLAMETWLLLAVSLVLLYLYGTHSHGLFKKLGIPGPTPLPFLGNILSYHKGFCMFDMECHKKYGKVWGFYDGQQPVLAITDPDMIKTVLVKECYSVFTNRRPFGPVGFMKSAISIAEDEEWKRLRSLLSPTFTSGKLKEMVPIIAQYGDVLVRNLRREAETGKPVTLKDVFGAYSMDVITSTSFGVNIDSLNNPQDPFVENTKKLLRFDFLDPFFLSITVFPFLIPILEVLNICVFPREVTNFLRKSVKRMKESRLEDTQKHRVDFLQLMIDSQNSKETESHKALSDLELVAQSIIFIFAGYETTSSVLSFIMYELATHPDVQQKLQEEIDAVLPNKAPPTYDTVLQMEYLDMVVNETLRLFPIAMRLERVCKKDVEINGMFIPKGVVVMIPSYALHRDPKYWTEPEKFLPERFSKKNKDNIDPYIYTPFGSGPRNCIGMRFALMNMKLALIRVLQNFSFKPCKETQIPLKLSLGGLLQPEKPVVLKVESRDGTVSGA
CYP2C19, sequence (P33261 whole entry): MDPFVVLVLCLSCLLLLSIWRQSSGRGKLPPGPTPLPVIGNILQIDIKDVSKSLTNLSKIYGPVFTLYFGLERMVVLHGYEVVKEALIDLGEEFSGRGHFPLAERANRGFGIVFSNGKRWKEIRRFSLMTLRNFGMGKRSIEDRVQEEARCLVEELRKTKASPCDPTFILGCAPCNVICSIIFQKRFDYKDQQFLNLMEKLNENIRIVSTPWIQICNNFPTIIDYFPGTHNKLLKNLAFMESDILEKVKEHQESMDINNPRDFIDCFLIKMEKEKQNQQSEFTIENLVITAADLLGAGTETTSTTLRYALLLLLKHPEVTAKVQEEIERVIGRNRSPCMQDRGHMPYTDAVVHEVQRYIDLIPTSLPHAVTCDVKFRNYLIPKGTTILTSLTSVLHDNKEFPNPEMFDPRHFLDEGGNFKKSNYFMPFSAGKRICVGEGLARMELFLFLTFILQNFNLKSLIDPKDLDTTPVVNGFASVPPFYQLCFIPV
CYP2D6, sequence (P10635 whole entry): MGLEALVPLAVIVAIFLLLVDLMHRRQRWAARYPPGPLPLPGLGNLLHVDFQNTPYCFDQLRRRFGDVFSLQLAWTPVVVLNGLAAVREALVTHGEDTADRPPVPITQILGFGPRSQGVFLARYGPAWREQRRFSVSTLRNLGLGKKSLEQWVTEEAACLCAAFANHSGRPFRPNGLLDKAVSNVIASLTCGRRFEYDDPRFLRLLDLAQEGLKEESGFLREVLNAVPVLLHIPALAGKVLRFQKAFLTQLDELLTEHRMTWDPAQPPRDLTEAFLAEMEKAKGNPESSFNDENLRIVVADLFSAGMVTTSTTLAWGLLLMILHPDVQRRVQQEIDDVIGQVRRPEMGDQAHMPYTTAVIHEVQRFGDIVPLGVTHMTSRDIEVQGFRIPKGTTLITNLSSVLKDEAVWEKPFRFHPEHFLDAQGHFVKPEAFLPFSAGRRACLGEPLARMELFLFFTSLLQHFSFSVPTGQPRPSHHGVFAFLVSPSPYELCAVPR
Voltage-gated inwardly rectifying potassium channel KCNH2, sequence (Q12809 whole entry): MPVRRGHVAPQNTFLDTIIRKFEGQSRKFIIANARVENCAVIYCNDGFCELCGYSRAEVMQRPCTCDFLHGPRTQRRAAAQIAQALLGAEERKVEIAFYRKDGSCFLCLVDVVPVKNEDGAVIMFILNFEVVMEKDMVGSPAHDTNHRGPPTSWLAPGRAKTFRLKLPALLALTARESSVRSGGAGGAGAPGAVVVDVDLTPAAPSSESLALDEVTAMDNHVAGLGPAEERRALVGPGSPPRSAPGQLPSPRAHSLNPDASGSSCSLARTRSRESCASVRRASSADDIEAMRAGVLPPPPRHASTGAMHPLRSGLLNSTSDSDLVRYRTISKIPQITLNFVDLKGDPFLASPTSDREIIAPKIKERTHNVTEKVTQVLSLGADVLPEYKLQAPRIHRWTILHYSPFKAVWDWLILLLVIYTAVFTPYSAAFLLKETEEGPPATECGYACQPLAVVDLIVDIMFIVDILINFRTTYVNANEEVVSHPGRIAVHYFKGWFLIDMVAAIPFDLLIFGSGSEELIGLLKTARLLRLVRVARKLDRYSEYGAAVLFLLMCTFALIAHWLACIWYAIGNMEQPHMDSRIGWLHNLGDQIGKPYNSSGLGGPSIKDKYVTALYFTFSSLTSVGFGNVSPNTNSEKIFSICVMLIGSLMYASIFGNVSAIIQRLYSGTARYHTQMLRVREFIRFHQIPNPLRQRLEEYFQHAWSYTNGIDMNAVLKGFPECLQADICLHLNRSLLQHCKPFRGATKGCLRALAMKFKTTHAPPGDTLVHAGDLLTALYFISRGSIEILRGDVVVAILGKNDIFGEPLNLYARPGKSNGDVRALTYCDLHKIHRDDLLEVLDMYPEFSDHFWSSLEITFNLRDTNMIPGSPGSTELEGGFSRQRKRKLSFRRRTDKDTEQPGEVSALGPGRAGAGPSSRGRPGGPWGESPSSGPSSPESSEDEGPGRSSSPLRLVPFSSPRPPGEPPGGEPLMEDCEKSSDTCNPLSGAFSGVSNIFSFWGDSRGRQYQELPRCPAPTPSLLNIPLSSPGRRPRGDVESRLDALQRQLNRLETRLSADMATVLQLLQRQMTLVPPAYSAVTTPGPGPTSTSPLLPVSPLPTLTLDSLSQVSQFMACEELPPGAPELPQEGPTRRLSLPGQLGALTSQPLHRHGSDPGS

NC(=O)C12CC3CC(C1)C(NC(=O)C1SCCN1S(=O)(=O)c1ccc(Cl)c(Cl)c1)C(C3)C2 (stereo unspecified)
inhibition [1]: 47%
remaining at 0.5 h [2]: 43%
IC50 [3]: 0.005 µM

NC(=O)C12CC3CC(C1)C(NC(=O)C1SCCN1S(=O)(=O)c1ccccc1)C(C3)C2 (stereo unspecified)
IC50 [4]: 0.842 µM

Cc1ccc(S(=O)(=O)N2CCSC2C(=O)NC2C3CC4CC2CC(C(N)=O)(C4)C3)cc1 (stereo unspecified)
inhibition at 10 µM (CYP2C19): 21%
inhibition at 10 µM (CYP3A4): 24%
inhibition at 10 µM (CYP1A2): 0%
inhibition [1]: 0%
inhibition at 10 µM (CYP2D6): 0%
bioavailability [5]: 16%
inhibition in vivo at 40 mg/kg (Mus musculus [6]): 51%
CL/F [7]: 43.3 mL/min/kg
remaining at 0.5 h [2]: 53%
inhibition in vivo at 40 mg/kg (Mus musculus [8]): 51%
IC50 [4]: 0.057 µM
Cmax [9]: 650 ng/mL
IC50 [3]: 0.008 µM

COc1ccc(S(=O)(=O)N2CCSC2C(=O)NC2C3CC4CC2CC(C(N)=O)(C4)C3)cc1 (stereo unspecified)
IC50 [4]: 0.171 µM

NC(=O)C12CC3CC(C1)C(NC(=O)C1SCCN1S(=O)(=O)c1cccc(F)c1)C(C3)C2 (stereo unspecified)
IC50 [4]: 0.076 µM

NC(=O)C12CC3CC(C1)C(NC(=O)C1SCCN1S(=O)(=O)c1ccc(F)cc1)C(C3)C2 (stereo unspecified)
IC50 [4]: 0.027 µM

NC(=O)C12CC3CC(C1)C(NC(=O)C1SCCN1S(=O)(=O)c1ccccc1F)C(C3)C2 (mixture of isomers)
IC50 [3]: 0.004 µM

NC(=O)C12CC3CC(C1)C(NC(=O)C1SCCN1S(=O)(=O)c1ccccc1F)C(C3)C2 (stereo in doubt; 8g (E)) [listing 1 of 2 here]
Activity (Mus musculus [10]): 28.2%
inhibition at 10 µM (CYP2C19): 25%
inhibition in vivo at 20 mg/kg (Cynomolgus monkey [11]): 62%
inhibition at 10 µM (CYP3A4): 21%
inhibition at 10 µM (CYP1A2): 0%
Activity [12]: > 100 µM
inhibition at 10 µM (CYP2D6): 0%
inhibition in vivo at 20 mg/kg (Cynomolgus monkey [13]): 57%
bioavailability [5]: 32%
Activity (Mus musculus [14]): 18.1%
inhibition in vivo at 40 mg/kg (Mus musculus [6]): 67%
CL/F [7]: 48.3 mL/min/kg
remaining at 0.5 h [2]: 77%
inhibition in vivo at 40 mg/kg (Mus musculus [8]): 65%
AUC(0-t) at 8 h [15]: 1110 ng·h/mL
IC50 [4]: 0.003 µM
IC50 [3]: 0.003 µM

NC(=O)C12CC3CC(C1)C(NC(=O)C1SCCN1S(=O)(=O)c1ccccc1F)C(C3)C2 (stereo in doubt; 8g (E)) [listing 2 of 2 here]
inhibition [1]: 0%

NC(=O)C12CC3CC(C1)C(NC(=O)[C@H]1SCCN1S(=O)(=O)c1ccccc1F)C(C3)C2 (stereo in doubt; 8g (R) (E))
IC50 [3]: 0.002 µM

NC(=O)C12CC3CC(C1)C(NC(=O)[C@H]1SCCN1S(=O)(=O)c1ccccc1F)C(C3)C2 (stereo in doubt; 8g (R) (Z))
IC50 [3]: 1.34 µM

NC(=O)C12CC3CC(C1)C(NC(=O)[C@@H]1SCCN1S(=O)(=O)c1ccccc1F)C(C3)C2 (stereo in doubt; 8g (S) (E))
IC50 [3]: 0.012 µM

NC(=O)C12CC3CC(C1)C(NC(=O)[C@@H]1SCCN1S(=O)(=O)c1ccccc1F)C(C3)C2 (stereo in doubt; 8g (S) (Z))
IC50 [3]: 38.7 µM

NC(=O)C12CC3CC(C1)C(NC(=O)C1SCCN1S(=O)(=O)c1ccccc1F)C(C3)C2 (stereo in doubt; 8g (Z))
IC50 [3]: 7.95 µM

NC(=O)C12CC3CC(C1)C(NC(=O)C1SCCN1S(=O)(=O)c1ccccc1F)C(C3)C2 (stereo in doubt; 8g)
IC50 [4]: 0.004 µM
IC50 [3]: 0.004 µM
